The values below come from ChEMBL document CHEMBL1123190, “Synthesis and biological evaluation of cyclic analogues of 1-carnitine as potential agents in the treatment of myocardial ischemia” (J Med Chem, 1986).

Where “and” joins values, the source holds several entries; their conditions need not be identical. Identical values can stand only once.

The target in one test is T1, Mitochondrial carnitine/acylcarnitine carrier protein (Rattus norvegicus) (UniProt P97521).
T1 sequence (whole entry): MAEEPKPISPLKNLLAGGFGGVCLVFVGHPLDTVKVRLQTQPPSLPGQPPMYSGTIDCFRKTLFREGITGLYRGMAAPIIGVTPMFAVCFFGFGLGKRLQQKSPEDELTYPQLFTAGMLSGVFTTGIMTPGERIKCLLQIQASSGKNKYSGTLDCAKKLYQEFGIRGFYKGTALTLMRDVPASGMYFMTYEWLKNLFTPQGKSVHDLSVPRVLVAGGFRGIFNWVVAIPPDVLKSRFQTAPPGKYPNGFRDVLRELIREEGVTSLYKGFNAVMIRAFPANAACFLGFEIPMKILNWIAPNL
Kind of test: Affinity of compound towards the carnitine/acylcarnitine translocase was determined by monitoring the efflux of [14C]L-carnitine from isolated rat heart mitochondria. In short, it runs like this:
(§1)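 Isolated rat heart mitochondria (differential centrifugation) in 200 mM D-mannitol/50 mM Tris-HCl pH 7.4 with rotenone, oligomycin and antimycin A were loaded with l-carnitine plus [14C]-l-carnitine for 3 min at 28 °C, then washed. Compound at 3 or 50 mM, or water control, was added; efflux ran 1 min on ice and was quenched with mersalyl. Supernatant was scintillation-counted, and % efflux was calculated against control and total radioactivity. Mean of three.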
The compound `O=C(O)C1CCCNC1` (stereo not given) returned an Experimental DPM of 4130.

With `CCCCCCCCCCCCCCCC(=O)O[C@@H]1C[C@@H](C(=O)O)[N+](C)(C)C1`, the Experimental DPM is 5890 and 8870.

As for `CCCCCCCCCCCCCCCC(=O)OC(CN)CC(=O)O` (stereo not given), the Experimental DPM amounted to 3470.

`O=C(O)[C@@H]1CCCN1` registered an Experimental DPM of 5050.

The compound `NCC(O)CC(=O)O` (stereo not given) had an Experimental DPM of 4220.

As to `O=C(O)C1CCCCN1` (stereo not given), the Experimental DPM came out at 4280.

Compound `O=C(O)[C@@H]1C[C@@H](O)CN1` yielded an Experimental DPM of 5350.

`C[N+]1(C)CCC[C@H]1C(=O)[O-]` gave an Experimental DPM of 5570.

The next test addresses T1, Mitochondrial carnitine/acylcarnitine carrier protein (Rattus norvegicus). The experiment in a line: Affinity of compound towards the carnitine/acylcarnitine translocase was determined by monitoring the efflux of [14C]L-carnitine from isolated rat heart mitochondria at 3 mM conc. In short, it runs like this:
as §1
`C[N+]1(C)CCCCC1C(=O)O` (stereo not given) showed an Experimental DPM of 3850, a Total DPM of 10900 and a Trans of 0%.

`C[N+](C)(C)[C@@H]1CCCC[C@H]1C(=O)O` returned an Experimental DPM of 4170, a Total DPM of 10900 and a Trans of 0%.

`C[N+]1(C)C[C@H](O)C[C@H]1C(=O)O` showed an Experimental DPM of 4930, a Total DPM of 12200 and a Trans of 3.16%.

As to `C[N+]1(C)CCCC(C(=O)O)C1` (stereo not given), the Experimental DPM worked out at 4030, the Total DPM stood at 10900 and the Trans turned out to be 0%.

Regarding `C[N+](C)(C)CC(O)CC(=O)[O-]` (stereo not given), the Experimental DPM was determined as 11800, the Total DPM was found to be 12200 and the Trans was determined as 94.2%.

In the case of `C[N+]1(C)CCC[C@H]1C(=O)[O-]`, the Total DPM stood at 12200 and the Trans amounted to 3.17%.
